# The source made the active and inactive calls. The rule behind the calls is not given here.
# Columns and labels:
# K562 = test: Cytotoxicity against human K562 cells after 48 hrs by MTT assay; assay type: functional, cell-based; details: K562, 48 h
# Procedure, shortened: (§1)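 MTT conversion assay at 37 °C, 5% CO₂. […] Inhibition relative to untreated cells as 100%; IC50 by linear regression, mean of three independent experiments.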
# HepG2 [1] = test: Cytotoxicity against human HepG2 cells after 48 hrs by MTT assay; assay type: functional, cell-based; details: HepG2, 48 h; procedure, shortened: as §1
# MDA-MB-231 = test: Cytotoxicity against human MDA-MB-231 cells after 48 hrs by MTT assay; assay type: functional, cell-based; details: MDA-MB-231, 48 h; procedure, shortened: as §1
# HCT-116 = test: Cytotoxicity against human HCT116 cells after 48 hrs by MTT assay; assay type: functional, cell-based; details: HCT-116, 48 h; procedure, shortened: as §1
# HepG2 [2] = test: Cytotoxicity against human HepG2 cells assessed as mitochondrial permeability augmentation at 1 to 30 uM after 48 hrs by fluorescence-based high-content screening assay; assay type: functional, cell-based
# Procedure, shortened: (§2)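 HepG2 seeded 5 × 10³/well; after 12 h treated at 1, 5, 10, 15 and 30 μM for 48 h. Multiparameter cytotoxicity kit staining imaged by high-content screening: Hoechst 33342 for nuclear morphology, permeability dye (green nuclei) for membrane integrity, mitochondrial potential dye, and a weak-base dye for lysosomal mass/pH.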
# HepG2 [3] = test: Cytotoxicity against human HepG2 cells assessed as decrease in mitochondrial membrane potential at 1 to 30 uM after 48 hrs by fluorescence-based high-content screening assay; assay type: functional, cell-based; procedure, shortened: as §2
# HepG2 [4] = test: Cytotoxicity against human HepG2 cells assessed as acruement in lysosomal mass/pH at 1 to 30 uM after 48 hrs by fluorescence-based high-content screening assay; assay type: functional, cell-based; procedure, shortened: as §2
# HepG2 [5] = test: Cytotoxicity against human HepG2 cells assessed as cell nuclear shrinkage at 1 to 30 uM after 48 hrs by Hoechst 33342-based fluorescence-based high-content screening assay; assay type: functional; procedure, shortened: as §2
# Mus musculus [6] = test: Hematotoxicity in mouse H22 cells bearing Kunming mouse assessed as decrease in bone marrow cell numbers at 5 mg/kg, iv administered for 7 days measured on day 8 relative to vehicle treated control; assay type: organism-based; parameters: dose 5 mg/kg, route intravenous; details: in vivo, 168 h
# Procedure, shortened: (§3)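 Tumour-bearing mice (10 per group) dosed iv for 7 consecutive days; killed on day 8. Blood and bone marrow collected; platelet, RBC, WBC and bone marrow cell counts determined with a Coulter counter. Mean SD versus saline control; Student's t test or ANOVA with q test.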
# HepG2 [7] = test: Cytotoxicity against human HepG2 cells assessed as acruement in lysosomal mass/pH after 48 hrs by fluorescence-based high-content screening assay; assay type: functional, cell-based; procedure, shortened: as §2
# H22 [8] = test: Antitumor activity against mouse H22 cells xenografted in Kunming mouse assessed as decrease in cell survival at 5 mg/kg, iv administered on day 8 post-tumor injection for 7 days measured on day 16 relative to vehicle treated control; assay type: functional, organism-based; parameters: dose 5 mg/kg
# HepG2 [9] = test: Cytotoxicity against human HepG2 cells assessed as decrease in mitochondrial membrane potential after 48 hrs by fluorescence-based high-content screening assay; assay type: functional, cell-based; procedure, shortened: as §2
# H22 [10] = test: Antitumor activity against mouse H22 cells xenografted in Kunming mouse assessed as tumor growth inhibition at 5 mg/kg, iv administered on day 8 post-tumor injection for 7 days measured on day 16 relative to vehicle treated control; assay type: functional; details: read-out: GI
# Procedure, shortened: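 Male Kunming mice, 5 weeks, 18−22 g, injected sc with 2 × 10⁶ H22 cells. From day 8, randomized groups got caudal vein injection (0.2 or 5 mg/kg, or physiologic saline) for 7 consecutive days. On day 16 tumours excised and weighed; inhibitory rate (%) = [(A − B)/A] × 100 using mean tumour weights of control (A) and treated (B). Tumours formalin-fixed, H&E-stained.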
# Mus musculus [11] = test: Toxicity in mouse H22 cells bearing Kunming mouse assessed pathological changes in liver at 5 mg/kg, iv administered for 7 days measured on day 8 by hematoxylin and eosin staining relative to vehicle treated control; assay type: organism-based; parameters: dose 5 mg/kg, route intravenous; details: in vivo, 168 h
# Procedure, shortened: (§4)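 Tumour-bearing mice dosed iv for 7 consecutive days, killed on day 8; heart, liver, kidney, brain, lung and spleen removed, fixed in 10% formaldehyde 24 h, paraffin-embedded, sectioned and H&E stained for histopathological change versus saline controls.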
# HepG2 [12] = test: Cytotoxicity against human HepG2 cells assessed as mitochondrial permeability augmentation after 48 hrs by fluorescence-based high-content screening assay; assay type: functional, cell-based; procedure, shortened: as §2
# Mus musculus [13] = test: Toxicity in mouse H22 cells bearing Kunming mouse assessed as weight loss at 5 mg/kg, iv administered for 7 days measured on day 8 relative to vehicle treated control; assay type: organism-based; parameters: dose 5 mg/kg, route intravenous; details: in vivo, 168 h
# Procedure, shortened: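 Body weight monitored in tumour-bearing mice during 7 consecutive days of iv dosing (10 per group), as a sign of dose-limiting toxicity versus saline-treated controls; mice killed on day 8.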
# H22 [14] = test: Antimetastatic activity against mouse H22 cells xenografted in Kunming mouse assessed as decrease in lung metastasis focuses number at 5 mg/kg, iv administered on day 11 post-tumor injection for 7 days measured on day 18 by hematoxylin and eosin staining relative to vehicle treated control; assay type: functional, organism-based; parameters: dose 5 mg/kg
# Mus musculus [15] = test: Toxicity in mouse H22 cells bearing Kunming mouse assessed pathological changes in lung at 5 mg/kg, iv administered for 7 days measured on day 8 by hematoxylin and eosin staining relative to vehicle treated control; assay type: organism-based; parameters: dose 5 mg/kg, route intravenous; details: in vivo, 168 h; procedure, shortened: as §4
# H22 [16] = test: Antitumor activity against mouse H22 cells xenografted in Kunming mouse assessed as median survival time at 5 […], iv administered 24 hrs post-tumor injection for 7 days relative to vehicle treated control; assay type: functional
# Procedure, shortened: (§5)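 Kunming mice bearing H22 cells; iv (caudal vein) dosing or physiologic saline control started 24 h after inoculation and given for 7 consecutive days. Median survival time recorded per group; activity judged as increase in lifespan versus saline control.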
# Mus musculus [17] = test: Toxicity in mouse H22 cells bearing Kunming mouse assessed as decrease in white blood cells number at 5 mg/kg, iv administered for 7 days measured on day 8 relative to vehicle treated control; assay type: organism-based; parameters: dose 5 mg/kg, route intravenous; details: in vivo, 168 h; procedure, shortened: as §3
# Mus musculus [18] = test: Toxicity in mouse H22 cells bearing Kunming mouse assessed pathological changes in heart at 5 mg/kg, iv administered for 7 days measured on day 8 by hematoxylin and eosin staining relative to vehicle treated control; assay type: organism-based; parameters: dose 5 mg/kg, route intravenous; details: in vivo, 168 h; procedure, shortened: as §4
# H22 [19] = test: Antitumor activity against mouse H22 cells xenografted in Kunming mouse assessed as median survival time at 5 […], iv administered 24 hrs post-tumor injection for 7 days (reference value: 12.7 +/- 2.5 days); assay type: functional; procedure, shortened: as §5
# Mus musculus [20] = test: Toxicity in mouse H22 cells bearing Kunming mouse assessed as change in spleen index number at 5 mg/kg, iv administered for 7 days measured on day 8 relative to vehicle treated control; assay type: organism-based; parameters: dose 5 mg/kg, route intravenous; details: in vivo, 168 h
# Procedure, shortened: (§6)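 Tumour-bearing mice (10 per group) dosed iv for 7 consecutive days, killed on day 8; spleen and thymus removed and weighed. Organ index (%) = (organ weight/body weight) × 100, compared with saline-treated controls.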
# HepG2 [21] = test: Cytotoxicity against human HepG2 cells assessed as cell nuclear shrinkage after 48 hrs by Hoechst 33342-based fluorescence-based high-content screening assay; assay type: functional; procedure, shortened: as §2
# Mus musculus [22] = test: Toxicity in mouse H22 cells bearing Kunming mouse assessed pathological changes in kidney at 5 mg/kg, iv administered for 7 days measured on day 8 by hematoxylin and eosin staining relative to vehicle treated control; assay type: organism-based; parameters: dose 5 mg/kg, route intravenous; details: in vivo, 168 h; procedure, shortened: as §4
# Mus musculus [23] = test: Toxicity in mouse H22 cells bearing Kunming mouse assessed as change in thymus index number at 5 mg/kg, iv administered for 7 days measured on day 8 relative to vehicle treated control; assay type: organism-based; parameters: dose 5 mg/kg, route intravenous; details: in vivo, 168 h; procedure, shortened: as §6
# Mus musculus [24] = test: Toxicity in mouse H22 cells bearing Kunming mouse assessed pathological changes in spleen at 5 mg/kg, iv administered for 7 days measured on day 8 by hematoxylin and eosin staining relative to vehicle treated control; assay type: organism-based; parameters: dose 5 mg/kg, route intravenous; details: in vivo, 168 h; procedure, shortened: as §4
# H22 [25] = test: Antimetastatic activity against mouse H22 cells xenografted in Kunming mouse assessed as tumor weight at 5 mg/kg, iv administered on day 11 post-tumor injection for 7 days measured on day 18 (reference value: 0.34 +/- 0.15 g); assay type: functional
# H22 [26] = test: Antimetastatic activity against mouse H22 cells xenografted in Kunming mouse assessed as decrease in lung metastases nodus number at 5 mg/kg, iv administered on day 11 post-tumor injection for 7 days measured on day 18 by hematoxylin and eosin staining relative to vehicle treated control; assay type: functional, organism-based; parameters: dose 5 mg/kg
# Mus musculus [27] = test: Toxicity in mouse H22 cells bearing Kunming mouse assessed as decrease in red blood cells number at 5 mg/kg, iv administered for 7 days measured on day 8 relative to vehicle treated control; assay type: organism-based; parameters: dose 5 mg/kg, route intravenous; details: in vivo, 168 h; procedure, shortened: as §3
# Mus musculus [28] = test: Toxicity in mouse H22 cells bearing Kunming mouse assessed pathological changes in brain at 5 mg/kg, iv administered for 7 days measured on day 8 by hematoxylin and eosin staining relative to vehicle treated control; assay type: organism-based; parameters: dose 5 mg/kg, route intravenous; details: in vivo, 168 h; procedure, shortened: as §4
# Mus musculus [29] = test: Toxicity in mouse H22 cells bearing Kunming mouse assessed as decrease in platelet number at 5 mg/kg, iv administered for 7 days measured on day 8 relative to vehicle treated control; assay type: organism-based; parameters: dose 5 mg/kg, route intravenous; details: in vivo, 168 h; procedure, shortened: as §3
structure (smiles),measurement,setting,value
NCCCCNCCCCN1C(=O)c2cccc3c(-c4ccccc4)ccc(c23)C1=O,IC50,K562,14.4 µM
same,IC50,HepG2 [1],17.1 µM
same,IC50,MDA-MB-231,19.2 µM
NCCCNCCCNCCCN1C(=O)c2ccc(-c3ccc4c(c3)C(=O)N(CCCNCCCNCCCN)C4=O)cc2C1=O,IC50,HepG2 [1],> 50 µM
same,IC50,MDA-MB-231,> 50 µM
same,IC50,HCT-116,> 50 µM
NCCCCNCCCCNCCCCN1C(=O)c2ccc(-c3ccc4c(c3)C(=O)N(CCCCNCCCCNCCCCN)C4=O)cc2C1=O,IC50,HepG2 [1],> 50 µM
same,Activity,HepG2 [2],inactive
same,IC50,MDA-MB-231,> 50 µM
same,Activity,HepG2 [3],inactive
same,IC50,HCT-116,> 50 µM
same,Activity,HepG2 [4],inactive
same,Activity,HepG2 [5],inactive
CN(C)CCN1C(=O)c2cccc3cc(N)cc(c23)C1=O [AMONAFIDE],IC50,K562,31.7 µM
same,Activity,Mus musculus [6],Toxic
same,Activity,HepG2 [7],Dose-dependent effect
same,Activity,H22 [8],Active
same,Activity,HepG2 [9],Dose-dependent effect
same,inhibition in vivo at 5 mg/kg,H22 [10],44.7%
same,IC50,HepG2 [1],36 µM
same,IC50,MDA-MB-231,42 µM
same,Activity,Mus musculus [11],Non-toxic
same,Activity,HepG2 [12],Dose-dependent effect
same,Activity,Mus musculus [13],Toxic
same,Activity,H22 [14],Active
same,Activity,Mus musculus [15],Non-toxic
same,IC50,HCT-116,32 µM
same,Ratio,H22 [16],1.5
same,Activity,Mus musculus [17],Toxic
same,Activity,Mus musculus [18],Non-toxic
same,MST,H22 [19],18.9 days
same,Activity,Mus musculus [20],Toxic
same,Activity,HepG2 [21],Dose-dependent effect
same,Activity,Mus musculus [22],Non-toxic
same,Activity,Mus musculus [23],Toxic
same,Activity,Mus musculus [24],Non-toxic
same,Activity,H22 [25],0.29 g
same,Activity,H22 [26],Active
same,Activity,Mus musculus [27],Toxic
same,Activity,Mus musculus [28],Non-toxic
same,Activity,Mus musculus [29],Toxic
NCCCNCCCN1C(=O)c2ccc3c4c(ccc(c24)C1=O)C(=O)N(CCCNCCCN)C3=O,IC50,K562,1.01 µM
same,IC50,HepG2 [1],2.83 µM
same,IC50,MDA-MB-231,2.95 µM
same,IC50,HCT-116,5.02 µM
NCCCNCCCCNCCCN1C(=O)c2cccc3c(-c4ccccc4)ccc(c23)C1=O,IC50,K562,14.2 µM
same,IC50,HepG2 [1],15.8 µM
same,IC50,MDA-MB-231,14.5 µM
NCCCNCCCNCCCN1C(=O)c2cccc3c(-c4ccccc4)ccc(c23)C1=O,IC50,K562,14.4 µM
same,IC50,HepG2 [1],15.6 µM
same,IC50,MDA-MB-231,14.6 µM

# — ChEMBL document CHEMBL2046427, “Nonhematotoxic naphthalene diimide modified by polyamine: synthesis and biological evaluation” (J Med Chem, 2012)
